Test results from ChEMBL document CHEMBL1124037, “Structure-activity relationship in PAF-acether. 4. Synthesis and biological activities of carboxylate isosteres” (J Med Chem, 1988).

Experiments:
Oryctolagus cuniculus [1] = assay: In vitro antiaggregation activity against PAF-acether induced platelet aggregation when administered at dose of 1 uM/Kg after 2 minutes; format: functional
Oryctolagus cuniculus [2] = organism: Oryctolagus cuniculus; assay: In vitro aggregant (agonist) activity inducing platelet aggregation
Cavia porcellus [3] = assay: In vivo activity for protection against PAF acether induced thrombocytopenia in guinea pig after 5 min of intravenous administration (0.5 mg/kg); format: functional
Procedure, shortened: (§1)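 Male Hartley guinea pigs (450-500 g), urethane 1.25 g/kg ip, pancuronium 2 mg/kg, ventilated (50 strokes/min, 10 mL/kg). Antagonist iv 5 min before PAF 100 ng/kg iv. Konzett-Rossler lung inflation resistance vs control group; platelet counts from carotid blood 1 min before and after PAF. Percent inhibition per dose.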

Cavia porcellus [4] = assay: In vivo activity for protection against PAF acether induced thrombocytopenia in guinea pig after 5 min of intravenous administration (1 mg/kg); format: functional; procedure, shortened: as §1
Cavia porcellus [5] = assay: In vivo activity for protection against PAF acether induced thrombocytopenia in guinea pig after 5 min of intravenous administration (2 mg/kg); format: functional; procedure, shortened: as §1
Cavia porcellus [6] = assay: In vivo activity for protection against PAF acether induced bronchoconstriction in guinea pig after 5 min of intravenous administration (0.5 mg/kg); format: functional; procedure, shortened: as §1
Cavia porcellus [7] = assay: In vivo activity for protection against PAF acether induced bronchoconstriction in guinea pig after 5 min of intravenous administration (1 mg/kg); format: functional; procedure, shortened: as §1
Cavia porcellus [8] = assay: In vivo activity for protection against PAF acether induced bronchoconstriction in guinea pig after 5 min of intravenous administration (2 mg/kg); format: functional; procedure, shortened: as §1
Oryctolagus cuniculus [9] = assay: […] antagonistic activity against platelet aggregation; format: functional
Oryctolagus cuniculus [10] = assay: […] antagonistic activity against PAF induced platelet aggregation (5 x 10e-8 M ); format: functional
Procedure, shortened: (§2)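 Rabbit PRP (male New Zealand, citrated cardiac-puncture blood, 300g 10 min; 300 000 per µL). Antagonist added to stirred PRP 2 min before PAF (5×10⁻⁸ M), collagen (40 µg/mL) or arachidonic acid (2×10⁻⁴ M). Born turbidimetric aggregometry; inhibition vs control aggregation; IC50 from dose-response curves. Compounds dissolved in ethanol 10 mg/mL stock, diluted in saline.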

Oryctolagus cuniculus [11] = assay: […] antagonistic activity against collagen induced platelet aggregation (40 ug/mL); format: functional; procedure, shortened: as §2
Rattus norvegicus [12] = assay: In vivo activity for protection against PAF acether induced hypotension in rat after 5 mins of intravenous administration (1 mg/kg); format: functional
Procedure, shortened: (§3)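 Male Sprague-Dawley rats (280-300 g), pentobarbital 50 mg/kg ip; jugular iv dosing, carotid arterial pressure by transducer. Control response to PAF 0.3 µg/kg iv, then antagonist; PAF 0.3 µg/kg re-injected and hypotension recorded. One antagonist dose per rat; percent inhibition per dose.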

Rattus norvegicus [13] = assay: In vivo activity for protection against acetylcholine induced hypotension in rat after 5 mins of intravenous administration (1 mg/kg); format: functional
Procedure, shortened: (§4)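 Male Sprague-Dawley rats (280-300 g), pentobarbital 50 mg/kg ip; jugular iv dosing, carotid pressure recorded. Same protocol as the PAF challenge but using acetylcholine 1 µg/kg iv as agonist: control response, antagonist, then re-challenge. One antagonist dose per rat; percent inhibition per dose.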

Cavia porcellus [14] = assay: In vivo activity for protection against PAF-acether induced bronchoconstriction in guinea pig after 5 min of intravenous administration (0.5 mg/kg); format: functional; procedure, shortened: as §1
Cavia porcellus [15] = assay: In vivo activity for protection against PAF-acether induced bronchoconstriction in guinea pig after 5 min of intravenous administration (1 mg/kg); format: functional; procedure, shortened: as §1
Cavia porcellus [16] = assay: In vivo activity for protection against PAF-acether induced bronchoconstriction in guinea pig after 5 min of intravenous administration (2 mg/kg); format: functional; procedure, shortened: as §1
Cavia porcellus [17] = assay: In vivo activity for protection against acetylcholine induced bronchoconstriction in guinea pig after 5 min of intravenous administration (1 mg/kg); format: functional
Cavia porcellus [18] = assay: In vivo activity for protection against acetylcholine induced bronchoconstriction in guinea pig after 5 min of intravenous administration (2 mg/kg); format: functional
Cavia porcellus [19] = assay: In vivo activity for protection against histamine induced bronchoconstriction in guinea pig after 5 min of intravenous administration (1 mg/kg); format: functional
Cavia porcellus [20] = assay: In vivo activity for protection against histamine induced bronchoconstriction in guinea pig after 5 min of intravenous administration (2 mg/kg); format: functional
Oryctolagus cuniculus [21] = assay: […] antagonistic activity against arachidonic-acid induced platelet aggregation (2*10e-4 M); format: functional; procedure, shortened: as §2
Rattus norvegicus [22] = assay: In vivo activity for protection against PAF acether induced hypotension in rat after 5 mins of intravenous administration (2 mg/kg); format: functional; procedure, shortened: as §3
Rattus norvegicus [23] = assay: In vivo activity for protection against acetylcholine induced hypotension in rat after 5 mins of intravenous administration (2 mg/kg); format: functional; procedure, shortened: as §4
Cavia porcellus [24] = assay: In vivo activity for protection against acetylcholine induced bronchoconstriction in guinea pig after 5 min of intravenous administration (5 mg/kg); format: functional
Rattus norvegicus [25] = assay: In vivo activity for protection against PAF acether induced hypotension in rat after 5 mins of intravenous administration (5 mg/kg); format: functional; procedure, shortened: as §3
Rattus norvegicus [26] = assay: In vivo activity for protection against acetylcholine induced hypotension in rat after 5 mins of intravenous administration (5 mg/kg); format: functional; procedure, shortened: as §4
Cavia porcellus [27] = assay: In vivo activity for protection against acetylcholine-induced bronchoconstriction in guinea pig after 5 min of intravenous administration (1 mg/kg); format: functional
Cavia porcellus [28] = assay: In vivo activity for protection against acetylcholine-induced bronchoconstriction in guinea pig after 5 min of intravenous administration (2 mg/kg); format: functional
Oryctolagus cuniculus [29] = assay: […] antagonistic activity against arachidonic-acid induced platelet aggregation at a concentration of 2*10e-4 M; format: functional; procedure, shortened: as §2
Oryctolagus cuniculus [30] = assay: […] antagonistic activity against collagen induced platelet aggregation at a concentration of 40 ug/mL; format: functional; procedure, shortened: as §2
Oryctolagus cuniculus [31] = assay: […] antagonistic activity against PAF induced platelet aggregation at a concentration of 5 x 10e-8 M; format: functional; procedure, shortened: as §2

Structure (SMILES) | EC50 (Oryctolagus cuniculus [1]) [µM] | EC50 (Oryctolagus cuniculus [2]) [µM] | EC50 (Oryctolagus cuniculus [10]) [µM] | EC50 (Oryctolagus cuniculus [11]) [µM] | EC50 (Oryctolagus cuniculus [21]) [µM] | Protection (Cavia porcellus [4]) [%] | Protection (Cavia porcellus [5]) [%] | Protection (Cavia porcellus [7]) [%] | Protection (Cavia porcellus [8]) [%] | ED50 (Oryctolagus cuniculus [9]) [µM] | Protection (Rattus norvegicus [12]) [%] | Protection (Rattus norvegicus [13]) [%] | Protection (Cavia porcellus [14]) [%] | Protection (Cavia porcellus [15]) [%] | Protection (Cavia porcellus [17]) [%] | Protection (Cavia porcellus [18]) [%] | Protection (Cavia porcellus [19]) [%] | Protection (Cavia porcellus [20]) [%] | Protection (Rattus norvegicus [22]) [%] | Protection (Rattus norvegicus [23]) [%] | further results
CCCCCCCCCCCCCCCCCCNC(=O)OCC(COP(=O)([O-])OCC[n+]1ccsc1)OC (stereo unspecified) | – | – | 30.5 | 89 | – | 62 | 69 | 72 | 85 | >100 | 45 | 0 | – | – | – | – | – | – | – | – | Protection (Cavia porcellus [3]): 32%; Protection (Cavia porcellus [6]): 53%
CCCCCCCCCCCCCCCCCCOCC(COC(=O)CCCC[N+](C)(C)C)OCC.[I-] (stereo unspecified) | – | – | 8 | 60 | > 100 | 24 | 55 | – | – | >100 | – | – | 69 | 77 | 0 | 9 | 0 | 0 | 20 | 17 | Protection (Cavia porcellus [16]): 73%
CCCCCCCCCCCCCCCCCCNC(=O)OCC(COC(=O)CCCC[N+](C)(C)C)OC(C)=O.[I-] (stereo unspecified) | – | – | 13 | 70 | > 100 | – | 38 | 88 | 90 | >100 | – | – | – | – | – | 79 | – | 17 | 46 | 63 | Protection (Cavia porcellus [24]): 80%; Protection (Rattus norvegicus [25]): 58%; Protection (Rattus norvegicus [26]): 74%
CCCCCCCCCCCCCCCCCCOCC(COC(=O)CCC[n+]1ccccc1)OCC.[Cl-] (stereo unspecified) | – | – | 1.5 | 100 | > 100 | 52 | 60 | – | – | >100 | 51 | 20 | 60 | 100 | 34 | 16 | 16 | 8 | 53 | 22 | –
CCCCCCCCCCCCCCCCCCOC[C@H](COC(=O)CCCC[N+](C)(C)C)OC(C)=O.[I-] | – | – | – | – | – | 38 | 57 | – | – | >100 | 18 | 18 | 79 | 90 | – | – | 35 | 20 | 32 | 5 | Protection (Cavia porcellus [16]): 88%; Protection (Cavia porcellus [27]): 21%; Protection (Cavia porcellus [28]): 0%; EC50 (Oryctolagus cuniculus [29]): > 100 µM; EC50 (Oryctolagus cuniculus [30]): ~90 µM; EC50 (Oryctolagus cuniculus [31]): 20 µM

Second part, led by results:

EC50 (Oryctolagus cuniculus [1]) [µM] | EC50 (Oryctolagus cuniculus [2]) [µM] | EC50 (Oryctolagus cuniculus [10]) [µM] | EC50 (Oryctolagus cuniculus [11]) [µM] | EC50 (Oryctolagus cuniculus [21]) [µM] | Structure (SMILES) | Protection (Cavia porcellus [4]) [%] | Protection (Cavia porcellus [5]) [%] | Protection (Cavia porcellus [7]) [%] | Protection (Cavia porcellus [8]) [%] | ED50 (Oryctolagus cuniculus [9]) [µM] | Protection (Rattus norvegicus [12]) [%] | Protection (Rattus norvegicus [13]) [%] | Protection (Cavia porcellus [14]) [%] | Protection (Cavia porcellus [15]) [%] | Protection (Cavia porcellus [17]) [%] | Protection (Cavia porcellus [18]) [%] | Protection (Cavia porcellus [19]) [%] | Protection (Cavia porcellus [20]) [%] | Protection (Rattus norvegicus [22]) [%] | Protection (Rattus norvegicus [23]) [%] | further results
18 | > 100 | – | – | – | CCCCCCCCCCCCCCCCCCOCC(COC(=O)CCCC[N+](C)(C)C)OC(C)=O (stereo unspecified) | – | – | – | – | – | – | – | – | – | – | – | – | – | – | – | –
24 | > 100 | – | – | – | CCCCCCCCCCCCCCCCCCOCC(COC(=O)CC[N+](C)(C)C)OC(C)=O (stereo unspecified) | – | – | – | – | – | – | – | – | – | – | – | – | – | – | – | –
– | – | 11 | 84 | > 100 | CCCCCCCCCCCCCCCCCCOC[C@@H](COC(=O)CCCC[N+](C)(C)C)OC(C)=O.[I-] | 63 | 49 | 91 | 93 | >100 | 12 | 16 | – | – | 0 | 0 | 0 | 0 | 34 | 20 | Protection (Cavia porcellus [6]): 61%
12 | > 100 | – | – | – | CCCCCCCCCCCCCCCCCCOCC(COC(=O)CCC[N+](C)(C)C)OC(C)=O (stereo unspecified) | – | – | – | – | – | – | – | – | – | – | – | – | – | – | – | –
